High-throughput results from PubChem.
Sampled rows, rich in hits. Any-hit rate of the full collection: about 3.9%.
CHO parental Ca = counter-screen: ATP calcium response change in parental CHO cells | inhibition, % at 5.6 µM | 0.63% of 330,000 active | parental CHO-K1, ATP-induced calcium, Fluo-8 fluorescence;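 active means inhibition above that plate's mean sample inhibition plus 3 SD, cut at about 26% in these data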
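Test system: untransfected parental CHO cell line. Compound: one dose, 5.6 µM nominal. Detection: intracellular calcium via Fluo-8 no-wash fluorescent dye. Measure: % inhibition. Benchmarks: ATP-challenged DMSO wells low, unchallenged DMSO wells high.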
TAAR1 antag = antagonists of human TAAR1. Q96RJ0. CHO RD-HGA16 TAAR1, Fluo-8 calcium fluorescence, antagonist. inhibition, % at 3 µM. 1.5% of 360,000 active. AID 624466;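 active means inhibition above a per-plate cutoff, the mean inhibition of test compounds on that plate plus 3 SD, cut at about 49% in these data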
Target sequence (Q96RJ0 whole entry, looked up): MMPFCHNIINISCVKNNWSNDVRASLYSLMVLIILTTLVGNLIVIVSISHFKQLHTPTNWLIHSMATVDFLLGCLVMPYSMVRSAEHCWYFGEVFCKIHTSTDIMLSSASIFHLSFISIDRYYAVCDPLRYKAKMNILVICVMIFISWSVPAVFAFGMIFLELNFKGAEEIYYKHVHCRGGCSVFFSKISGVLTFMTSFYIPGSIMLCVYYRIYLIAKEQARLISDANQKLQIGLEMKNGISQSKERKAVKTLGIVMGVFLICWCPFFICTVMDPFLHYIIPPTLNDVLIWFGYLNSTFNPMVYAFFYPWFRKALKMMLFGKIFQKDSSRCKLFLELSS
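System: RD-HGA16 CHO cells with stable hTAAR1 and Gα16 | Probe or stimulus: EC80 β-phenethylamine stimulus | Dosing: 3 µM, single point | Times: Dye loading 75 min at 37 °C, then 30 min room temperature | Measured by: Fluo-8 calcium-sensitive fluorescence | Read-out basis: % inhibition of agonist calcium response | Replicates: n of 1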
OX1R antag-1 = antagonists of human orexin 1 receptor. O43613. CHO/OX1R cells, Fluo-8 calcium fluorescence, orexin A. inhibition, % at 5 µM. 0.43% of 330,000 active;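 active means inhibition above its plate's threshold, mean inhibition of all tested compounds on the plate plus 3 SD, cut at about 37% in these data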
OX1R antag-2 = blocks the human orexin 1 receptor; O43613; OX1R-expressing cells, FRET antagonist read-out; inhibition, % at 6.6 µM; 1.8% of 330,000 active; in the data active means inhibition mostly above about 38%, no sharp cut-off; inactive means mostly below about 40%
TAAR1 ag = agonists of human TAAR1; Q96RJ0; CHO RD-HGA16 TAAR1, Fluo-8 calcium fluorescence; vehicle wells 0%, saturating PEA agonist 100%; activation, % at 3 µM; 0.99% of 360,000 active;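 active means activation above the mean activation of all test compounds in the run plus 3 SD, cut at about 38% in these data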
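Test system: RD-HGA16 (CHO) cells co-expressing Gα16 and hTAAR1 | Doses: Single dose, 3 µM | Schedule: 17-24 h seeding, 75 min 37 °C dye, 30 min RT | Evaluation: % activation from peak over basal fluorescence ratio, DMSO-to-PEA scaled | Technique: Kinetic Fluo-8 calcium fluorescence | Benchmarks: Low control DMSO, high control PEA (EC100)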
Large screens that a line does not name were inactive.

O=C(NC(=S)NCCC1=CCCCC1)c1ccccc1Br	OX1R antag-2 65
Cc1ccc2nc(N(CCCN(C)C)C(=O)c3ccc(S(=O)(=O)N4CCc5ccccc5C4)cc3)sc2c1	TAAR1 ag 45
O=C(COc1ccc(Br)cc1)Nc1ccc(-c2nnc(-c3ccco3)o2)cc1	none
COc1ccc(CCNC(=O)Cn2ccc3cc(S(=O)(=O)N4CCCC4)ccc32)cc1OC	OX1R antag-2 57.2
CC(=Nc1ccc(Cl)cc1N)c1c(O)cc(C)oc1=O	none (no result: CHO parental Ca, OX1R antag-1, OX1R antag-2)
NC(=O)c1ncn([C@@H]2O[C@H](C(=O)N[C@H](Cc3c[nH]c4ccccc34)C(=O)N3CCN(C(=O)C4CC4)CC3)[C@@H](O)[C@H]2O)n1	none (no result: CHO parental Ca, OX1R antag-1, OX1R antag-2)
CCn1c2ccccc2c2cc(CN3CCN(Cc4cc(OC)ccc4O)CC3)ccc21	OX1R antag-2 50
CCOC(=O)N1CCN(CC(=O)Nc2ccc(F)cc2F)CC1	CHO parental Ca 28
CCOc1ccccc1Nc1nc2ccccc2n1C(C)C	none
Cc1nn(-c2nnc(NC3CCCCC3)nn2)c(C)c1Br	none
COc1cccc(Cn2c(N)c(C#N)c3nc4ccccc4nc32)c1OC	OX1R antag-2 46.3
CC(C)CN(C(=O)CSc1nnc(-c2ccco2)o1)c1c(N)n(Cc2ccccc2)c(=O)[nH]c1=O	OX1R antag-2 68
CN(c1cccc(NC(=O)c2ccc(N(C)S(=O)(=O)c3ccccc3)cc2)c1)S(C)(=O)=O	CHO parental Ca 62.1, TAAR1 antag 63.4, OX1R antag-1 67.4
COC(=O)c1ccc(/C=N/NC(=O)c2ccc3nc[nH]c3c2)cc1	none
COc1cc2oc(=O)cc(CN3CCCCC3)c2cc1Cl	none (no result: CHO parental Ca, OX1R antag-1, OX1R antag-2)
Cc1ccc2c(c1)COc1c3ccc(C(=O)N[C@@H](CO)C(C)C)cc3nn1-2	none
COC(=O)c1cc2c(c3c4ccccc4n(S(=O)(=O)c4ccc(OC)cc4)c13)C(=O)N(Cc1ccc(N(C)C)cc1)C2	none (no result: CHO parental Ca, OX1R antag-1, OX1R antag-2)
O=C(Nc1ccc2ncccc2c1)Nc1ccc2ncccc2c1	OX1R antag-2 76.0
COc1ccc(Cl)cc1C(=O)Nc1ccc(NC(C)=O)cc1	none
CCn1c(=O)c2[nH]c(SC)nc2n(CC)c1=O	none (no result: CHO parental Ca, OX1R antag-1, OX1R antag-2)
COc1ccc(C2NCCc3c2[nH]c2ccccc32)cc1COc1ccc(F)cc1 (stereo not given)	CHO parental Ca 31.9, TAAR1 ag 48.8
CC(=O)c1sc(Nc2ccccn2)nc1C	OX1R antag-2 73
CC(C)(C)n1ncc2c(=O)n(Cc3cccc(Cn4cnc5c(cnn5C(C)(C)C)c4=O)c3F)cnc21	CHO parental Ca 62, OX1R antag-1 64
O=C(CC[C@H]1O[C@@H](n2ccc(=O)[nH]c2=O)[C@H](O)[C@@H]1O)N[C@@H](Cc1ccccc1)C(=O)NCc1ccccc1	none (no result: CHO parental Ca, OX1R antag-1, OX1R antag-2)
O=C(/C=C/c1ccc(N2CCC(c3ccccc3)=N2)cc1)c1ccccc1	CHO parental Ca 73, OX1R antag-1 79
O=C(NCc1ccccn1)Nc1cc(Cl)cc(Cl)c1	CHO parental Ca 28.5
COc1ccc(C(=O)Nc2ccccc2C(=O)NCc2ccco2)cc1OC	TAAR1 antag 54
CC(Cc1cccs1)NC(=O)Nc1ccc(Cl)c(Cl)c1 (stereo not given)	CHO parental Ca 62.7, OX1R antag-1 47.4, OX1R antag-2 49.0
O=C1c2ccccc2-n2c1nc1ccccc1c2=O	OX1R antag-2 54
Cc1ccc(CNC(=O)CSc2ccc(-c3ccccn3)nn2)cc1	none
CC(C)CN(C(=O)CCCOc1ccc(Cl)cc1Cl)c1c(N)n(Cc2ccccc2)c(=O)[nH]c1=O	OX1R antag-2 39
COc1cccc(/C(O)=C2/C(=O)C(=O)N(CCCN3CCOCC3)C2c2ccncc2)c1 (stereo not given)	none
O=C1Nc2ccccc2-n2nnnc2C1N1CCN(CCN2CCOCC2)CC1 (stereo not given)	none (no result: CHO parental Ca, OX1R antag-1, OX1R antag-2)
Cc1nnsc1S(=O)c1ccc(Cl)c(Cl)c1 (stereo not given)	none
CCCCN1CC(COCc2ccccc2)Oc2cccc(Oc3ccc(SC)c(C)c3)c2S1(=O)=O (stereo not given)	none (no result: CHO parental Ca, OX1R antag-1, OX1R antag-2)
O=C(c1cc(-c2ccc(Cl)cc2)on1)N1CCc2ccccc2C1	TAAR1 ag 39
C#CCNc1cccc2c1S(=O)(=O)N[C@H](C)CO2	none (no result: CHO parental Ca, OX1R antag-1, OX1R antag-2)
O=C(NCCN1CCOCC1)C1CCN(c2ncnc3c2sc2cccc(F)c23)CC1	none
CSc1ccc(/C=N/N(C)S(=O)(=O)c2ccc(C)cc2)cc1	CHO parental Ca 63.0
CC[C@@]1(O)C(=O)OCc2c1cc1n(c2=O)Cc2cc3c(CN(C)C)c(O)ccc3nc2-1	OX1R antag-2 46
COCC(=O)O[C@]1(CCN(C)CCCc2nc3ccccc3[nH]2)CCc2cc(F)ccc2[C@@H]1C(C)C	TAAR1 ag 40.9
Cc1ccc(S(=O)(=O)N2C[C@H]3N(C(=O)OC(C)C)N(C(=O)OC(C)C)C[C@H](OC(=O)Nc4cccs4)[C@@]3(O)C2)cc1	none (no result: CHO parental Ca, OX1R antag-1, OX1R antag-2)
O=C(Nc1ccc(Cl)c(Cl)c1)c1ccncc1	none
C=CCN1CC(COCc2ccccc2)OCCS1(=O)=O (stereo not given)	none (no result: CHO parental Ca, OX1R antag-1, OX1R antag-2)
Fc1ccc(NC(=S)N2CCCN(c3ccc(C(F)(F)F)cn3)CC2)c(F)c1	OX1R antag-1 56.9
COCCCn1c(=N)c(C(=O)NCC2CCCO2)cc2c(=O)n3cccc(C)c3nc21 (stereo not given)	OX1R antag-2 64
CS(=O)(=O)c1ncc(Cl)c(C(=O)Nc2ccc(N3CCOCC3)cc2)n1	none (no result: TAAR1 antag, TAAR1 ag)
OC[C@@H]1CN(Cc2ccncc2)C[C@H](n2cnc3c(NC4CCCC4)ncnc32)O1	none (no result: CHO parental Ca, OX1R antag-1, OX1R antag-2)
COc1ccc([C@@H]2CC=C(C(=O)O)[C@H](c3ccc(F)cc3)N2S(=O)(=O)c2ccc(Cl)cc2)cc1	none
CCc1nc2ccc(C(=O)Nc3cc(-c4ccccc4)ccc3OC)cn2c1N(C)Cc1ccc(OC)cc1	none (no result: CHO parental Ca, OX1R antag-1, OX1R antag-2)
CC(CC12CC3CC(CC(C3)C1)C2)NCc1ccccc1O (stereo not given)	TAAR1 ag 39.0
Clc1ccc2nc(-c3cccc(SC4CCCCC4)c3)c(NCc3ccccc3)n2c1	none
CCCCCCC[C@@H](C/C=C/CCC(=O)N(C)C/C(=C/Cl)C/C(=C\C(=O)N1CC(OC)=CC1=O)OC)OC	OX1R antag-1 57.1, OX1R antag-2 41.8
NC(=O)C(=O)N/N=C/c1c2ccccc2cc2ccccc12	OX1R antag-2 82.0
COc1ccc(Cc2nnc(NC(=O)c3ccco3)s2)cc1OC	none
CC(=O)c1ccc2c3c(cccc13)C(=O)N(c1c(C)nn(C)c1C)C2=O	OX1R antag-2 67.0
CN1C(C(=O)N2CCc3ccccc3C2)=CC(c2ccc(F)cc2)=NS1(=O)=O	TAAR1 ag 42
O=C(Cn1ncc2c1-c1ccccc1OC2)N(Cc1ccco1)C1CCCCC1	OX1R antag-2 37
N#Cc1cc2c(=O)n3ccccc3nc2n(CCCN2CCOCC2)c1=O	OX1R antag-2 54
CC(=O)c1cccc(NC(=O)Nc2ccc3c(c2)N(C)C(=O)CS3)c1	TAAR1 antag 66
